Paper PMC11865470 (Communications Biology, 2025)
Entries after “also recorded” stand apart in the source; their conditions may differ.

Key:
[1] = biological target: NaV1.4 (Homo sapiens, UniProt P35499); assay: whole-cell patch-clamp, off-target channel, 10 μM compound; format: cell-based; conditions: for sensitivity of channel to compound: vs 0.1% DMSO
Summary of the method: (§1)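 NaV channels, transiently transfected HEK293T cells, whole-cell, 16–24 h after seeding. Pipette (mM): 140 CsF, 1 EGTA, 10 NaCl, 10 HEPES, pH 7.4. Bath (mM): 140 NaCl, 5 KCl, 2 CaCl2, 1 MgCl2, 10 glucose, 10 HEPES, pH 7.4. Bath with 0.1% DMSO applied before 10 μM test compound. Inhibition ratios compared by unpaired t-test, n = 5.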

[2] = biological target: T1, HV1 (Homo sapiens, UniProt Q96D96); assay: whole-cell patch-clamp, off-target channel, 10 μM compound; format: cell-based; conditions: vs 0.1% DMSO
T1 sequence (Q96D96 1-273): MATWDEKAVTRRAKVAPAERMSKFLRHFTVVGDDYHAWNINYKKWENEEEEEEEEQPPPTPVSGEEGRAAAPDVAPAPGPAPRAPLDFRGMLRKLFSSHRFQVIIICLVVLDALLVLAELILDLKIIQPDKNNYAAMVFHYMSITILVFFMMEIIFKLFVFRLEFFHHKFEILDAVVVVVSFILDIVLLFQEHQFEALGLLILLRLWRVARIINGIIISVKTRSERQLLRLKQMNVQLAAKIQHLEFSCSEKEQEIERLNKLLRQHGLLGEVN
Summary of the method: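 HV1 in transfected HEK293T cells, whole-cell. Pipette (mM): 120 CsCl, 100 MES, pH 5.5. Bath (mM): 150 NaCl, 5 KCl, 1 MgCl2, 2 CaCl2, 10 glucose, 100 HEPES, pH 7.2. Bath with 0.1% DMSO applied before 10 μM test compound. Inhibition ratios compared by unpaired t-test, n = 5.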

[3] = system: KV2.1; assay: whole-cell patch-clamp, off-target channel, 10 μM compound; format: cell-based, Mus musculus; conditions: for sensitivity of channel to compound: vs 0.1% DMSO
Summary of the method: (§2)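 KV channels in transiently transfected HEK293T cells, whole-cell. Pipette (mM): 140 KCl, 2.5 MgCl2, 11 EGTA, 10 HEPES, pH 7.4. Bath (mM): 145 NaCl, 2.8 KCl, 2 CaCl2, 1 MgCl2, 10 glucose, 10 HEPES, pH 7.4. 0.1% DMSO bath applied, then 10 μM test compound. DMSO vs compound inhibition ratio compared by unpaired t-test, n = 5.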

[4] = biological target: KV1.3 (Homo sapiens, UniProt P22001); assay: as above; format: cell-based
KV1.3, sequence (P22001 whole entry): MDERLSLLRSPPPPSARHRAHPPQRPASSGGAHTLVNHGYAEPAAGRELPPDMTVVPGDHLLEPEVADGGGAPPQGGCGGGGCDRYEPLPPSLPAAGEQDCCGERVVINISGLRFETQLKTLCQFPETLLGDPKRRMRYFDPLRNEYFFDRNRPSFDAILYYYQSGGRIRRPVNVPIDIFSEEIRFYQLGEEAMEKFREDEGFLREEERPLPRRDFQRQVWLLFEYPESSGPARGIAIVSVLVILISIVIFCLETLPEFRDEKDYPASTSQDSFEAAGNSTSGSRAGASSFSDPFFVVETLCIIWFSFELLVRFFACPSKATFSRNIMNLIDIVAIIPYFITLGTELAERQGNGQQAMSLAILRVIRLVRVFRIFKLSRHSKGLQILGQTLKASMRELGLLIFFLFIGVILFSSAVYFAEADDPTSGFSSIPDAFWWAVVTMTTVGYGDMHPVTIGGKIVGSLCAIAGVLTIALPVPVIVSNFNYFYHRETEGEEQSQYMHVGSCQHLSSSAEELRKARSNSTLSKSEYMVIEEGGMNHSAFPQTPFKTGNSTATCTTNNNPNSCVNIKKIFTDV
Summary of the method: as §2

[5] = biological target: PAC (Homo sapiens, UniProt Q9H813); assay: whole-cell patch-clamp, off-target channel, 10 μM compound; format: cell-based; conditions: vs 0.1% DMSO
PAC, sequence (Q9H813 whole entry): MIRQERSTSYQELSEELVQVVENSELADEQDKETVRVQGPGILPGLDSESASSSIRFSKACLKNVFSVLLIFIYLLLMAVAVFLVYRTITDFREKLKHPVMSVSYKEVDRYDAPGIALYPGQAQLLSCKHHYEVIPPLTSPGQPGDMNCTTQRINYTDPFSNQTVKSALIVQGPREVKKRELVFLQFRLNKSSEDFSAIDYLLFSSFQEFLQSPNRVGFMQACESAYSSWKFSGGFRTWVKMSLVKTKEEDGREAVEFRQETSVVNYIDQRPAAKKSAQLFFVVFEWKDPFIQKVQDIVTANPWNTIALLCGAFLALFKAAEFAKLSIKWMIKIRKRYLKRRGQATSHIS
Summary of the method: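 PAC in transfected HEK293T cells, whole-cell. Pipette (mM): 135 CsCl, 1 MgCl2, 2 CaCl2, 10 HEPES, 5 EGTA, 4 Mg-ATP, pH 7.2. NaCl-based bath buffered with 10 mM HEPES (pH 7.3) or 5 mM Na3-citrate (pH 5.5). 0.1% DMSO bath applied before 10 μM test compound. Inhibition ratios compared by unpaired t-test, n = 5.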

[6] = biological target: T2, KV4.2 (Rattus norvegicus, UniProt Q63881); assay: whole-cell patch-clamp, off-target channel, 10 μM compound; format: cell-based; conditions: for sensitivity of channel to compound: vs 0.1% DMSO
T2 sequence (Q63881 1-630): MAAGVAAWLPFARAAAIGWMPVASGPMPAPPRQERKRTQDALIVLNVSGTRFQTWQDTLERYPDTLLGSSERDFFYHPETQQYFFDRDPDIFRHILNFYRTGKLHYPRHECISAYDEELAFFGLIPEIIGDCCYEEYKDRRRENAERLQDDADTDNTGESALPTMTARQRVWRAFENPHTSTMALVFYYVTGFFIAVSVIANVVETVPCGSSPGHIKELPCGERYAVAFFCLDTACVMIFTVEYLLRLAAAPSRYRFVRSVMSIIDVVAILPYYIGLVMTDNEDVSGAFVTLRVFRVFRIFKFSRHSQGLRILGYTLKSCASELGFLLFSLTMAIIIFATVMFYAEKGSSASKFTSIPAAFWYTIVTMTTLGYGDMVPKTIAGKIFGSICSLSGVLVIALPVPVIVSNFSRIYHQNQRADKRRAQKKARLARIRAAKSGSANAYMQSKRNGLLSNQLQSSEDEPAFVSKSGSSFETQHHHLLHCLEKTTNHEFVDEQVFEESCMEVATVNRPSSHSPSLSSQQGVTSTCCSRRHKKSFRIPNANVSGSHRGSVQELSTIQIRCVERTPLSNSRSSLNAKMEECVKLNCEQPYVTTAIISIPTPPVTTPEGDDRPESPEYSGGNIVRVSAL
Summary of the method: as §2

[7] = system: KV7.1; assay: as above; format: cell-based, Homo sapiens; conditions: for sensitivity of channel to compound: vs 0.1% DMSO
Summary of the method: as §2

[8] = biological target: NaV1.3 (Rattus norvegicus, UniProt P08104); assay: whole-cell patch-clamp, off-target channel, 10 μM compound; format: cell-based; conditions: vs 0.1% DMSO
NaV1.3, sequence (P08104 whole entry): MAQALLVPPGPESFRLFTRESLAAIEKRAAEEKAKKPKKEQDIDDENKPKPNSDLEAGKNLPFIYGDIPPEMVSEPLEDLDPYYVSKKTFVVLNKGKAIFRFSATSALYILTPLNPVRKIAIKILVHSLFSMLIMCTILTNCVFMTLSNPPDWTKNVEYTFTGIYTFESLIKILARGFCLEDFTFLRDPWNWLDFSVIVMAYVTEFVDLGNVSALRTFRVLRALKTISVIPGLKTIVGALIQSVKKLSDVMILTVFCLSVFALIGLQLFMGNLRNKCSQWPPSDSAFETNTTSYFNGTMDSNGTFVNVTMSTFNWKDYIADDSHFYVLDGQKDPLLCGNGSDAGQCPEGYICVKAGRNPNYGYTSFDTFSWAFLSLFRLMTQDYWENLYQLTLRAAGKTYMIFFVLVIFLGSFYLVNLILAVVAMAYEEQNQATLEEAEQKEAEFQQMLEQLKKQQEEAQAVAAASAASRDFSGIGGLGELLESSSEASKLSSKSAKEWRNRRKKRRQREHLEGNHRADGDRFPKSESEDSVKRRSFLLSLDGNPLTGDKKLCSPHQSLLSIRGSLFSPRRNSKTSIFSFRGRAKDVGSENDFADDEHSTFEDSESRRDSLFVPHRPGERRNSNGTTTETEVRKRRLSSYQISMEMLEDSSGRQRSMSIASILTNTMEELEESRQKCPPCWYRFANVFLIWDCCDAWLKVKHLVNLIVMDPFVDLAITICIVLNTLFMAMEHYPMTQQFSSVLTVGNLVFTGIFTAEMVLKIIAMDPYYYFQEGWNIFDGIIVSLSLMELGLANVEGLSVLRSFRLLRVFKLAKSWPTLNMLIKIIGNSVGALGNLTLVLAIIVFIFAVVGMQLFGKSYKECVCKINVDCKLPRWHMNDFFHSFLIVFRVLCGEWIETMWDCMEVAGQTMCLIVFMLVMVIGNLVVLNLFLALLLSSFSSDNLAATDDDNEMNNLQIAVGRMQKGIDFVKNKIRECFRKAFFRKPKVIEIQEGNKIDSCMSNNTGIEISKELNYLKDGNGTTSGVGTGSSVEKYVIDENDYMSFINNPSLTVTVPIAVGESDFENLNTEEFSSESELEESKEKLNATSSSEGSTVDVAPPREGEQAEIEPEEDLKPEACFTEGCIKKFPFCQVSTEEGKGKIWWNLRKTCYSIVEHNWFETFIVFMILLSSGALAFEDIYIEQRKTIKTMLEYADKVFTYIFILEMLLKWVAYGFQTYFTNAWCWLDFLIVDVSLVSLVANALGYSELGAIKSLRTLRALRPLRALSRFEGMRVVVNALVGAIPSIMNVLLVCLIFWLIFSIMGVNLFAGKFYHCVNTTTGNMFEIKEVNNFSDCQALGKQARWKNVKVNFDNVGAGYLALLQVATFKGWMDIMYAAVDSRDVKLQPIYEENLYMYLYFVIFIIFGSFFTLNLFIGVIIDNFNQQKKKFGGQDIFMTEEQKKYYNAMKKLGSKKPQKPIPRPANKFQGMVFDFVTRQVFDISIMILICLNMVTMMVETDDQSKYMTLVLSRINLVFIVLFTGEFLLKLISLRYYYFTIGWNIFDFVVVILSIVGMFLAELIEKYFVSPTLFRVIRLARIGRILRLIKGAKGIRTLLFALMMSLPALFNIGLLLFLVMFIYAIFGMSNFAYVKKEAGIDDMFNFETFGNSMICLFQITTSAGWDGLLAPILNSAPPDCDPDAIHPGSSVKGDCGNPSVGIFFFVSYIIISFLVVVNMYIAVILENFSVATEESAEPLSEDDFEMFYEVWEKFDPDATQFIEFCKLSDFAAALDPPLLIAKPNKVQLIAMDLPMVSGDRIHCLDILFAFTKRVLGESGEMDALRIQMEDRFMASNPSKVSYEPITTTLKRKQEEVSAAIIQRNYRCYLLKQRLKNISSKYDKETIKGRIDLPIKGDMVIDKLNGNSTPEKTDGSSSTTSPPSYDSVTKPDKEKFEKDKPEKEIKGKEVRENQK
Summary of the method: as §1

[9] = biological target: T3, mOtop1/R554A (Mus musculus, UniProt Q80VM9, R554A); assay: patch-clamp, mOtop1 mutant; format: cell-based; conditions: for effect of mutating R554 on the compound's action on Otop1: Fig 5I, J
T3 sequence (Q80VM9 1-600 R554A): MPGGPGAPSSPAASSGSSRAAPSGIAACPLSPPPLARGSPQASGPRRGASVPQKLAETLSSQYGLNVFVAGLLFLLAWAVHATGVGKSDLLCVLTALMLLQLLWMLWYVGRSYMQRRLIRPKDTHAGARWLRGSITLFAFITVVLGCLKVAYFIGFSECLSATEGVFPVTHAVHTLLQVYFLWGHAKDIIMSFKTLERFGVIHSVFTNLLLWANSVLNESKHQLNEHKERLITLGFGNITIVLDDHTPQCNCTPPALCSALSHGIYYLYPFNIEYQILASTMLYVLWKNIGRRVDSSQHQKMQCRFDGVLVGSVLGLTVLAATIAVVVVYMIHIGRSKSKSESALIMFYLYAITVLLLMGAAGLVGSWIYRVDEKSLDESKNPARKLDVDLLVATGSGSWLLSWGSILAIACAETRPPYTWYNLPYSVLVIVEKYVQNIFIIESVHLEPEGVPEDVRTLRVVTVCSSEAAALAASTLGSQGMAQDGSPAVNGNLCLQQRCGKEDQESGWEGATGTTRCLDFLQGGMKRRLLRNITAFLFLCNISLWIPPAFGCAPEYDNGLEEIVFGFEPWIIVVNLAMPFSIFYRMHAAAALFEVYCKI

NaV1.4, sequence (P35499 whole entry): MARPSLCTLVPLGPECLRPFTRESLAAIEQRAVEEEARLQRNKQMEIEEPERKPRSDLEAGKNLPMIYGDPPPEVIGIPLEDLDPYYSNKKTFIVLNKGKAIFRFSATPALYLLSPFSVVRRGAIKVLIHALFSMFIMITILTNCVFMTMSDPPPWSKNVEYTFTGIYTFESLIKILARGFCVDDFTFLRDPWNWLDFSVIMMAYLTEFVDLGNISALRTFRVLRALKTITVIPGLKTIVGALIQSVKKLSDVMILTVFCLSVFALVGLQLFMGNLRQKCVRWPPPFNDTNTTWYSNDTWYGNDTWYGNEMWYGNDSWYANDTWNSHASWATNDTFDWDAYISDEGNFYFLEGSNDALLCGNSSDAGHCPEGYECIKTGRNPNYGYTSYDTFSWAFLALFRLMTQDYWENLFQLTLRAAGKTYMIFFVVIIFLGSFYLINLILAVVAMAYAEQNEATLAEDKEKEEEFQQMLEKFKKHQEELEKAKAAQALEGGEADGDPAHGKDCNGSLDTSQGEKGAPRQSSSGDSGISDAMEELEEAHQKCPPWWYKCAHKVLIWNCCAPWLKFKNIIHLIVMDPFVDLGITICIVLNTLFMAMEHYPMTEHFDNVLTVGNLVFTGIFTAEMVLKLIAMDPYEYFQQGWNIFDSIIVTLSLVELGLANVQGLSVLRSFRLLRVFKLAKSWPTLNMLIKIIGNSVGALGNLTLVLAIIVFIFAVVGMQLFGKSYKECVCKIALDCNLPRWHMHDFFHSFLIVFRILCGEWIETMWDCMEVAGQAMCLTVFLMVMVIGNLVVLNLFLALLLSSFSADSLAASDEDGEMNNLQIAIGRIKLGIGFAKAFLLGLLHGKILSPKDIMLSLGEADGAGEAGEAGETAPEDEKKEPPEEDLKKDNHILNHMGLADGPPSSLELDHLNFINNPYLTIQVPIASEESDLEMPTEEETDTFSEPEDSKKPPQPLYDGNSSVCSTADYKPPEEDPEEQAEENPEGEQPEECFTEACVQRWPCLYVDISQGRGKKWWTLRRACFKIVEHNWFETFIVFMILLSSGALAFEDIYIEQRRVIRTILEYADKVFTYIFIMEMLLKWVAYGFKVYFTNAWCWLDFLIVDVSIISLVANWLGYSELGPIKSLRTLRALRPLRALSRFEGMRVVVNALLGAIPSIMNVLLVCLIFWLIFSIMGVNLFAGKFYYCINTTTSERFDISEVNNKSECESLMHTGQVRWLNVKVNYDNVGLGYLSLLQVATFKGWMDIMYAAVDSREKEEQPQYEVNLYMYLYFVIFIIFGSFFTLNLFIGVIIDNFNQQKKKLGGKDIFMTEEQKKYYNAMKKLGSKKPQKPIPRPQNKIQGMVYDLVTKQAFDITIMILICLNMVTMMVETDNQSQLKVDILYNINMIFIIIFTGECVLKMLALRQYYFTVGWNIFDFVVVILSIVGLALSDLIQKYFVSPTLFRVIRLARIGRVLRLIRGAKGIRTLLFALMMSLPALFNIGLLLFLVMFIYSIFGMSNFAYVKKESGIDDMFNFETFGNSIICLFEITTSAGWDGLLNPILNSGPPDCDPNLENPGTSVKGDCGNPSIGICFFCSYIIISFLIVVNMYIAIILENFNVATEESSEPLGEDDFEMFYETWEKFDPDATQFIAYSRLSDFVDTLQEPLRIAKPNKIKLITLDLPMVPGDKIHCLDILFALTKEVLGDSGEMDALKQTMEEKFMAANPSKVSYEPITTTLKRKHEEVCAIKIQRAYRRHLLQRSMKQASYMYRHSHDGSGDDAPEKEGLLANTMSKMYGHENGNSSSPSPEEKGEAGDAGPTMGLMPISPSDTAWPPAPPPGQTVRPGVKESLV

sensitivity of channel to compound [1] | sensitivity of channel to compound [2] | sensitivity of channel to compound ([4]; vs 0.1% DMSO) | sensitivity of channel to compound [5] | sensitivity of channel to compound [6] | sensitivity of channel to compound [8] | effect of mutating R554 on the compound's action on Otop1 [9] | inhibition ratio [1] [%] | inhibition ratio [4] [%] | response of mutant to MFaN ([9]; pHs of 4.5, 5.0, and 6.0) | inhibition ratio [6] [%] | SMILES | sensitivity of channel to compound [3] | sensitivity of channel to compound [7] | inhibition ratio [3] [%] | response of mutant to MFaN ([9]; 10 μM, pH 5.5) | inhibition ratio [7] [%]
completely resistant | completely resistant | completely resistant | completely resistant | completely resistant | completely resistant | only partially reduced | – | – | – | – | Cc1cc(NC(=O)c2ccc(Br)o2)ccc1NC(=O)c1ccco1 [B2FAMP, 5-Bromo-N-[4-(2-furoylamino)-3-methylphenyl]-2-furamide] | completely resistant | completely resistant | – | – | –
– | completely resistant | – | completely resistant | completely resistant | completely resistant | – | 7.0 | 15.9 | completely unresponsive | – | Cc1ccc(C(=O)Nc2ccc3ccccc3c2)o1 [MFaN, 5-methyl-N-2-naphthyl-2-furamide] | – | completely resistant | 20.0 | entirely unresponsive; also recorded: completely abolished | –
completely resistant | completely resistant | – | completely resistant | – | completely resistant | did not affect | – | 10.8 | – | 14.3 | CC(C)c1noc2ncc(C(=O)c3ccccc3O)cc12 [HIMOP, (2-hydroxyphenyl)-(3-propan-2-yl-5-isoxazolo[5,4-b]pyridinyl)methanone] | completely resistant | – | – | – | 16.4
